In ChEMBL document CHEMBL4725369, “Multicomponent Synthesis, Binding Mode, and Structure-Activity Relationship of Selective Histone Deacetylase 6 (HDAC6) Inhibitors with Bifurcated Capping Groups” (J Med Chem, 2020):
The source made the active and inactive calls. The calls are words filed in the database; no cut-off is given here.

Tests used:
Histone deacetylase 1 = Histone deacetylase 1 (Homo sapiens, UniProt Q13547); assay: Inhibition of human recombinant HDAC1 using ZMAL (Z-Lys(Ac)-AMC) fluorogenic substrate incubated for 90 mins by fluorescence based assay
[1] = target: T1, Protein deacetylase HDAC6 (Homo sapiens, UniProt Q9UBN7); assay: Inhibition of human recombinant HDAC6 using ZMAL (Z-Lys(Ac)-AMC) fluorogenic substrate incubated for 90 mins by fluorescence based assay
T1 sequence (Q9UBN7 whole entry): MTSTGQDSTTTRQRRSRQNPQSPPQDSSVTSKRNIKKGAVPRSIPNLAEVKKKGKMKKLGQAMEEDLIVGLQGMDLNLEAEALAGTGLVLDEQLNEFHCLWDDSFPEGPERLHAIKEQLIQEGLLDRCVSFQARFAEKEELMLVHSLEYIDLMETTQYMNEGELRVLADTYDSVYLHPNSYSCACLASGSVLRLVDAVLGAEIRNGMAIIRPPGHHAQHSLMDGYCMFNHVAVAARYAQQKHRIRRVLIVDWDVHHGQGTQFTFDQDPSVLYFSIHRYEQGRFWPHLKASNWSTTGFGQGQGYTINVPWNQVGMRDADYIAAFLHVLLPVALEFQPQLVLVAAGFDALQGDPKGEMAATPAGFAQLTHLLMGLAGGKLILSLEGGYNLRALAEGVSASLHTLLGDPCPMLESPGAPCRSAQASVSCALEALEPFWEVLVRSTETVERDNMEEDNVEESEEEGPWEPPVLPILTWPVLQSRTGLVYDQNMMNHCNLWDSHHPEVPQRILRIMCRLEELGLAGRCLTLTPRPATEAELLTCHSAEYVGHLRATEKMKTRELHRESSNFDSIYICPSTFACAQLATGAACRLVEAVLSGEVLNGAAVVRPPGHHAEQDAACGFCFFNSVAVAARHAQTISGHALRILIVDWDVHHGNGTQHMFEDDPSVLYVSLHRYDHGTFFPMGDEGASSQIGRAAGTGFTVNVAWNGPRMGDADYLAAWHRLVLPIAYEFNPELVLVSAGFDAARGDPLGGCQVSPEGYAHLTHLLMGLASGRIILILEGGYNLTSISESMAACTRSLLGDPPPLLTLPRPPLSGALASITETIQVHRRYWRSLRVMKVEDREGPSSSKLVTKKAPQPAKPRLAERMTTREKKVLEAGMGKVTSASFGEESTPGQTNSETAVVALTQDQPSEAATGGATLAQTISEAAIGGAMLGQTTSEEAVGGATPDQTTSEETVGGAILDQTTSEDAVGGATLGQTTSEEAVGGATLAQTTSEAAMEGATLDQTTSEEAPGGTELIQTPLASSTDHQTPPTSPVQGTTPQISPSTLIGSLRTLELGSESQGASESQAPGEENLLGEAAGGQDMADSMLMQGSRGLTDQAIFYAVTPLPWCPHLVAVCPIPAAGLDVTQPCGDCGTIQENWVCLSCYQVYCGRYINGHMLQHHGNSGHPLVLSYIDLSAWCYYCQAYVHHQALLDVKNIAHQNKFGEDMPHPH

[2] = Intrinsic clearance in mouse liver microsomes; format: ADME, Microsome
K562 = assay: Cytotoxicity in human K562 cells assessed as reduction in cell viability incubated for 72 hrs by cell-Titer-Glo luminescent cell viability assay; format: cell-based; settings: K562, 72 h
Summary of the method: (§1)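 Cells were exposed in 384-well format to a digitally dispensed concentration series of 1–50 μM. Viability was read by CellTiter-Glo luminescence after 72 h. Data were normalized to controls, and IC50 came from nonlinear regression of a sigmoid dose curve. K562 was maintained in RPMI 1640 with 10% FCS at 37 °C and 5% CO2. MOLT-4 was maintained in RPMI 1640 with 20% FCS.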

CCRF-HSB-2 [3] = assay: Potentiation of epirubicin-induced cytotoxicity in human CCRF-HSB-2 cells assessed as reduction in cell viability at 2.5 to 5 uM incubated for 72 hrs in presence of 10 nM epirubicin1 by cell-Titer-Glo luminescent cell viability assay; format: functional, cell-based; settings: dose microM 2.5-5, time 72.0 hrs
Summary of the method: (§2)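 HSB-2 cells in RPMI 1640 with 20% FCS on a semi-automated combination platform. Test compound was fixed at 2.5 or 5 μM, alone or with chemotherapeutics and glucocorticoids dispensed at 10 nM-25 μM. Viability read by CellTiter-Glo luminescence after 72 h.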

CCRF-HSB-2 [4] = assay: Potentiation of […]-induced cytotoxicity in human CCRF-HSB-2 cells assessed as reduction in cell viability at 2.5 to 5 uM incubated for 72 hrs in presence of 10 nM daunorubicin by cell-Titer-Glo luminescent cell viability assay; format: functional, cell-based; settings: dose microM 2.5-5, time 72.0 hrs; summary of the method: as §2
MOLT-4 = assay: Cytotoxicity in human MOLT-4 cells assessed as reduction in cell viability incubated for 72 hrs by cell-Titer-Glo luminescent cell viability assay; format: cell-based; settings: MOLT-4, 72 h; summary of the method: as §1
[5] = target: T2, Protein deacetylase HDAC6 (Homo sapiens) (UniProt Q9UBN7); assay: Inhibition of HDAC6 in human HL60 cells assessed as induction of alpha-tubulin acetylation at 2.5 to 5 uM incubated for 24 hrs by immunoblot analysis; format: cell-based; settings: HL-60, dose microM 2.5-5, time […]
T2 sequence (whole entry): T1 sequence (Q9UBN7 whole entry)

[6] = Intrinsic clearance in human liver microsomes; format: ADME, Microsome
Histone deacetylase 3 = Histone deacetylase 3 (Homo sapiens, UniProt O15379); assay: Inhibition of human recombinant HDAC3 using ZMAL (Z-Lys(Ac)-AMC) fluorogenic substrate incubated for 90 mins by fluorescence based assay
Summary of the method: (§3)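 Enzyme was incubated with compound and ZMAL substrate (21.43 μM stock in assay buffer) for 90 min at 37 °C. Trypsin development followed for 30 min at 37 °C, then fluorescence at ex 355/em 460 nm. Duplicates, at least two independent experiments.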

CCRF-HSB-2 [7] = assay: Cytotoxicity in human CCRF-HSB-2 cells assessed as reduction in cell viability incubated for 72 hrs by cell-Titer-Glo luminescent cell viability assay; format: cell-based; settings: CCRF-HSB-2, 72 h
Summary of the method: (§4)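 Leukaemia lines kept in RPMI 1640 with 20% FCS (SUP-B15 in McCoy's 5A with 20% FCS). Compound dispensed digitally at increasing concentrations from 1 μM to 50 μM. Viability read by CellTiter-Glo luminescence after 72 h. Raw data were normalized to controls and IC50 was fitted by sigmoid nonlinear regression.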

CCRF-HSB-2 [8] = assay: Cytotoxicity in human CCRF-HSB-2 cells assessed as reduction in cell viability at 2.5 to 5 uM incubated for 72 hrs by cell-Titer-Glo luminescent cell viability assay; format: cell-based; settings: ccrf-hsb-2, 72 h, dose 2.5-5 µM; summary of the method: as §2
Histone deacetylase 8 = target: T3, Histone deacetylase 8 (Homo sapiens, UniProt Q9BY41); assay: Inhibition of human recombinant HDAC8 using Boc-Lys-(epsilon-Tfa)-AMC fluorogenic substrate incubated for 90 mins by fluorescence based assay
T3 sequence (Q9BY41 whole entry): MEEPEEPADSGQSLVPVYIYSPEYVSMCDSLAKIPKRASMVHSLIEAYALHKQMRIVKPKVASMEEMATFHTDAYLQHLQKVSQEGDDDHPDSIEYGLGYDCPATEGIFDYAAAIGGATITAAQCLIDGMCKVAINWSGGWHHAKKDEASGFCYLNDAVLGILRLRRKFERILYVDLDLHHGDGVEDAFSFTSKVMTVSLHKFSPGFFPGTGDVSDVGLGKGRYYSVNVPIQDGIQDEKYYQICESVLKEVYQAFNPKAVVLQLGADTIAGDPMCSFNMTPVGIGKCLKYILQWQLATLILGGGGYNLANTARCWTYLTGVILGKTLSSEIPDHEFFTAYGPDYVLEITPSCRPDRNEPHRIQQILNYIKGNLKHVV
Summary of the method: (§5)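 Human recombinant HDAC4 or HDAC8, 20 ng per well, in Tris-HCl pH 8.0 buffer with 1 mg/mL BSA. Enzyme was preincubated 5 min with inhibitor, then started with Boc-Lys(ε-Tfa)-AMC, 100 μM for HDAC4 or 60 μM for HDAC8. […] Fluorescence ex 355/em 460 nm was read 15 min later.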

Jurkat = assay: Cytotoxicity in human Jurkat cells assessed as reduction in cell viability incubated for 72 hrs by cell-Titer-Glo luminescent cell viability assay; format: cell-based; summary of the method: as §4
SUP-B15 = assay: Cytotoxicity in human SUP-B15 cells assessed as reduction in cell viability incubated for 72 hrs by cell-Titer-Glo luminescent cell viability assay; format: cell-based; settings: SUP-B15, 72 h; summary of the method: as §4
Histone deacetylase 4 = Histone deacetylase 4 (Homo sapiens, UniProt P56524); assay: Inhibition of human recombinant HDAC4 using Boc-Lys-(epsilon-Tfa)-AMC fluorogenic substrate incubated for 90 mins by fluorescence based assay; summary of the method: as §5
Histone deacetylase 2 = Histone deacetylase 2 (Homo sapiens, UniProt Q92769); assay: Inhibition of human recombinant HDAC2 using ZMAL (Z-Lys(Ac)-AMC) fluorogenic substrate incubated for 90 mins by fluorescence based assay; summary of the method: as §3
HL-60 [9] = assay: Induction of apoptosis in human HL-60 cells at 2.5 to 5 uM incubated for 24 hrs by Annexin V and PI staining based FACS analysis; format: cell-based; settings: hl-60, 24 h, dose 2.5-5 µM
Summary of the method: (§6)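 HL60 cells in RPMI 1640 with 10% FCS at 37°C, 5% CO2. Cells were exposed to test compound at 2.5 or 5 μM, alone or combined with bortezomib, for 24 h. Annexin V/propidium iodide staining was read by FACS; n=3, with paired two-tailed Student's t-test.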

[10] = target: Class 1 histone deacetylase (Homo sapiens) (UniProt Q13547+O15379+Q92769+Q9BY41); assay: Inhibition of class-1 HDAC in human HL60 cells assessed as induction of histone H3 acetylation at 2.5 to 5 uM incubated for 24 hrs by immunoblot analysis; format: cell-based; settings: HL-60, dose microM 2.5-5, time […]
HL-60 [11] = assay: Potentiation of bortezomib-induced apoptosis in human HL-60 cells assessed as increase in number of late apoptotic/dead cells at 2.5 to 5 uM incubated for 24 hrs in presence of 0.6 to 1.2 nM bortezomib- by Annexin V and PI staining based FACS analysis; format: functional, cell-based; settings: dose microM 2.5-5, time […]; summary of the method: as §6
TALL-1 = assay: Cytotoxicity in human TALL-1 cells assessed as reduction in cell viability incubated for 72 hrs by cell-Titer-Glo luminescent cell viability assay; format: cell-based; settings: TALL-1, 72 h; summary of the method: as §4

Sequence of Histone deacetylase 1 (Q13547 whole entry): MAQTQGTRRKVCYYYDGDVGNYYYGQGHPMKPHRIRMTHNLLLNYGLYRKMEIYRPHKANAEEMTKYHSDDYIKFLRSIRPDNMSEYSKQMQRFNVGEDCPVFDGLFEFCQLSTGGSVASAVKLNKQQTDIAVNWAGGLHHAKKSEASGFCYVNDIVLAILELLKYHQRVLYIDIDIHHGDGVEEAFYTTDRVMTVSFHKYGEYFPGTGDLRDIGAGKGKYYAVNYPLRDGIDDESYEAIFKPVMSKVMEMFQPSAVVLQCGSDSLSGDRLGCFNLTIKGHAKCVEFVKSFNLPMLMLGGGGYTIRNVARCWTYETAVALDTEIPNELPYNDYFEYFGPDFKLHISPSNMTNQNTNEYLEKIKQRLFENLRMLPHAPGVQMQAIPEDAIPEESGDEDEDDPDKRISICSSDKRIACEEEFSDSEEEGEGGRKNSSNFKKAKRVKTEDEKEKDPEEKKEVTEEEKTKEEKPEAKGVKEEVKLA
Sequence of Histone deacetylase 2 (Q92769 whole entry): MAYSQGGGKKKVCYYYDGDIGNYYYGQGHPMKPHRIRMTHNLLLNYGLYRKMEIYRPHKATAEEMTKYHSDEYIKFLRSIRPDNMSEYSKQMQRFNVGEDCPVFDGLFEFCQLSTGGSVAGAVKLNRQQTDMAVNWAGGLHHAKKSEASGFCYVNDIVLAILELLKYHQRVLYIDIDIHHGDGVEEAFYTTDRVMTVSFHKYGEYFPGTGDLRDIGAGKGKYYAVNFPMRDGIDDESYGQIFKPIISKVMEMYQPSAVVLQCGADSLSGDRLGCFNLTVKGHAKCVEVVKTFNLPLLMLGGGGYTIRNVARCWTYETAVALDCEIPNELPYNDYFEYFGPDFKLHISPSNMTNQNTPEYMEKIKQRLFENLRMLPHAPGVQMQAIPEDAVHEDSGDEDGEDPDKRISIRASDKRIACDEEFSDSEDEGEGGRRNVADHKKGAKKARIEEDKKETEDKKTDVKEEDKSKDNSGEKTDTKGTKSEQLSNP
Sequence of Histone deacetylase 3 (O15379 whole entry): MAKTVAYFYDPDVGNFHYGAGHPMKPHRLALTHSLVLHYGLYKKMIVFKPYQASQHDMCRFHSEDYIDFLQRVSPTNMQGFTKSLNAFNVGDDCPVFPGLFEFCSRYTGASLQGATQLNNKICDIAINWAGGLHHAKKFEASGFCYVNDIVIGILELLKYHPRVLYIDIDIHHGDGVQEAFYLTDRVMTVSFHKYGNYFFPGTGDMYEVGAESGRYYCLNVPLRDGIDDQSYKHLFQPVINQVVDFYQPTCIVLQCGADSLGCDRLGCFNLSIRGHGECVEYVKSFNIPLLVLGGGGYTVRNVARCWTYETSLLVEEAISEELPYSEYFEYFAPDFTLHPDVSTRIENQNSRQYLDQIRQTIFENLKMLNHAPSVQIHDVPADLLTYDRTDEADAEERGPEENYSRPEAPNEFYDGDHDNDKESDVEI
Sequence of Histone deacetylase 4 (P56524 whole entry): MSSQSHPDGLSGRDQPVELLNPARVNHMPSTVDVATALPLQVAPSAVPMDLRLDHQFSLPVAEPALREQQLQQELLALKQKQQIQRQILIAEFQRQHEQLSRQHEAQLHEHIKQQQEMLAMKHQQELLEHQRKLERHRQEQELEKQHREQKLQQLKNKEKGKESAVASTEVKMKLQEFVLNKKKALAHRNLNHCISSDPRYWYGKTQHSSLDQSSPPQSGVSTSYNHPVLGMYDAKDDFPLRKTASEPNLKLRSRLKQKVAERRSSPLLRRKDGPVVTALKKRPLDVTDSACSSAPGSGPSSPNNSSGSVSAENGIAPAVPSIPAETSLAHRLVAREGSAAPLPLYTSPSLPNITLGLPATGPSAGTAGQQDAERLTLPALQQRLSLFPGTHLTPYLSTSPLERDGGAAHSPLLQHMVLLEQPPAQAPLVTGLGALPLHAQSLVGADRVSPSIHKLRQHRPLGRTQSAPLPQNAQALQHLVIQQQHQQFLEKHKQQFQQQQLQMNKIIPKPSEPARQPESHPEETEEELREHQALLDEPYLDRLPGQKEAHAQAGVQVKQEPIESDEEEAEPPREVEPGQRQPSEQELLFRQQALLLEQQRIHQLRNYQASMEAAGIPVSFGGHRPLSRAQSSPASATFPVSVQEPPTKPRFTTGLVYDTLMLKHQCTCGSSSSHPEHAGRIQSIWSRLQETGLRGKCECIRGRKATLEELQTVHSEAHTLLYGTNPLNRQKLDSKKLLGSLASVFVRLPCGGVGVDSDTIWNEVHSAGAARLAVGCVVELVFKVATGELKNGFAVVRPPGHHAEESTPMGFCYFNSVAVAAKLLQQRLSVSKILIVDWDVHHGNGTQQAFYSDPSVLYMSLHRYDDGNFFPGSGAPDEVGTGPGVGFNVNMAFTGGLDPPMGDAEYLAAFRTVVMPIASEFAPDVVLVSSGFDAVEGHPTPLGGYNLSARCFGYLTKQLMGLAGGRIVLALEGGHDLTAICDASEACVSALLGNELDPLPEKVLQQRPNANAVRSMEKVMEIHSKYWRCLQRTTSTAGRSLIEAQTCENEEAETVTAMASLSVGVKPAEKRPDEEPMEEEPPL

Structure (SMILES)	IC50 (Histone deacetylase 1)	IC50 [1]	also measured
Cc1ccccc1C(=O)N(Cc1ccc(C(=O)NO)cc1)Cc1nnnn1C1CCCCC1	3030 nM	60 nM	–
O=C(NO)c1ccc(CN(Cc2nnnn2Cc2ccccc2)C(=O)c2ccccc2C(F)(F)F)cc1	5180 nM	30 nM	CLint [2]: 26 µL/min/mg; IC50 (K562): 41600 nM; Activity (CCRF-HSB-2 [3]): Active; Activity (CCRF-HSB-2 [4]): Active; IC50 (MOLT-4): 42400 nM; inhibition [5]: Active; CLint [6]: 30 µL/min/mg; IC50 (Histone deacetylase 3): 8480 nM; IC50 (CCRF-HSB-2 [7]): 51800 nM; Activity (CCRF-HSB-2 [8]): Non-Toxic; IC50 (Histone deacetylase 8): 14700 nM; IC50 (Jurkat): 32100 nM; IC50 (SUP-B15): 22500 nM; IC50 (Histone deacetylase 4): 55400 nM; IC50 (Histone deacetylase 2): 2260 nM; Activity (HL-60 [9]): Non-Toxic; inhibition [10]: inactive; Activity (HL-60 [11]): Active; IC50 (TALL-1): 49400 nM
O=C(NO)c1ccc(CNC(c2ccccc2)c2nnnn2C2CCCCC2)cc1 (stereo not drawn)	4060 nM	120 nM	–
O=C(NO)c1ccc(CNC(c2ccccc2)c2nnnn2Cc2ccccc2)cc1 (stereo not drawn)	3370 nM	100 nM	–
O=C(NO)c1ccc(CNCc2nnnn2Cc2ccccc2)cc1	2450 nM	100 nM	–
CC(C)(C)n1nnnc1CNCc1ccc(C(=O)NO)cc1	8240 nM	330 nM	–

The next molecules have a lower IC50 (Histone deacetylase 1) than those just listed; values first:

IC50 (Histone deacetylase 1)	IC50 [1]	Structure (SMILES)	also measured
900 nM	80 nM	Cc1cc(C)cc(C(=O)N(Cc2ccc(C(=O)NO)cc2)Cc2nnnn2Cc2ccccc2)c1	–
2060 nM	120 nM	O=C(NO)c1ccc(CNCc2nnnn2C2CCCCC2)cc1	–
1240 nM	30 nM	O=C(NO)c1ccc(CN(Cc2nnnn2Cc2ccccc2)C(=O)c2ccccc2)cc1	–
2010 nM	120 nM	CCCCC(NCc1ccc(C(=O)NO)cc1)c1nnnn1Cc1ccccc1 (stereo not drawn)	–
2370 nM	70 nM	O=C(NO)c1ccc(CN(Cc2nnnn2C2CCCCC2)C(=O)c2ccccc2)cc1	–
1780 nM	320 nM	CC(C)c1ccc(C(=O)N(Cc2ccc(C(=O)NO)cc2)Cc2nnnn2Cc2ccccc2)cc1	–
